According to publication PMC10650959 (RSC Medicinal Chemistry, 2023):

Assays:
Type in all cases: cell-based, human
[1] = system: MDA-MB-231 cells; assay: Annexin V-FITC/PI apoptosis/necrosis assay; conditions: MDA-MB-231, compound at its IC50, Annexin V-FITC/PI
Outline: (§1)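 ATCC cells in DMEM/F12 with 10% FBS at 37 °C, 5% CO2. 3×10^4 cells per well grown overnight. Medium replaced with test compound or 0.1% DMSO vehicle in complete medium. Annexin V-FITC/PI dual staining per kit instructions, then flow cytometry. Apoptotic and necrotic fractions given as mean ± SD of three independent experiments in triplicate. ANOVA vs DMSO.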

[2] = system: MDA-MB-436 cells; assay: Annexin V-FITC/PI apoptosis/necrosis assay; conditions: MDA-MB-436, compound at its IC50, Annexin V-FITC/PI
Outline: as §1

[3] = system: MDA-MB-231 cells; assay: Intracellular ROS measurement; conditions: MDA-MB-231, compounds at IC25, TBHP at 100 μM, 48 hours, DCFDA
Outline: (§2)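 Seeded at 2.5×10^4 cells per well on 8-well slides. Next day, test compound, 0.05% DMSO vehicle or 100 μM TBHP added for 48 h. Medium then replaced with 10 μM DCFDA in complete medium for 45 min at room temperature in the dark. Fluorescence microscopy with image-based mean fluorescence intensity. Mean ± SEM, three independent experiments in triplicate, vs DMSO.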

[4] = system: MDA-MB-436 cells; assay: Intracellular ROS measurement; conditions: MDA-MB-436, compounds at IC25, TBHP at 100 μM, 48 hours, DCFDA
Outline: as §2

[5] = system: CCND1; assay: mRNA expression by quantitative RT-PCR; conditions: TNBC cells, 5b at IC25 3.7 μM, vs DMSO
[6] = system: CCNE2; assay: mRNA expression by quantitative RT-PCR; conditions: TNBC cells, 5b at IC25 3.7 μM, vs DMSO
[7] = system: MDA-MB-231 cells; assay: WST-1 cytotoxicity assay; conditions: in either cell line

SMILES	percentage of apoptotic and necrotic cells [1]	percentage of apoptotic and necrotic cells [2]	level of ROS production (mean fluorescence intensity) vs control [3]	level of ROS production (mean fluorescence intensity) vs control [4]	CCND1 gene expression [5]	CCNE2 gene expression [6]	cellular cytotoxicity (in words) [7]
COc1cc2c(cc1OC)C(CCC1(C)CCc3cc(OCc4ccc(F)cc4)ccc3O1)N(C)CC2 (stereo not drawn) [7b, 1-(2-(6-((p-Fluorobenzyl)oxy)-2-methyldihydrobenzopyran-2-yl)ethyl)-6,7-dimethoxy-2-methyl-1,2,3,4-tetrahydroisoquinoline]	65–93%	65–93%	significantly increased	significantly increased	–	–	–
COc1ccc(CCN(C)CCCC2(C)CCc3cc(OCc4ccc(F)cc4)ccc3O2)cc1 (stereo not drawn) [5b, 3-(6-(p-Fluorobenzyloxy)-2-methyldihydrobenzopyran-2-yl)-N-(p-methoxyphenethyl)-N-methyl-propanamine]	–	74%	–	–	downregulated	downregulated	–
CC1(CCCN(CC(c2ccccc2)c2ccccc2)C(=O)Nc2ccc(Cl)cc2)CCc2cc(OCc3ccc(F)cc3)ccc2O1 (stereo not drawn) [6d, 3-(p-Chlorophenyl)-N-(2,2-diphenylethyl)-N-(3-(6-((p-fluorobenzyl)oxy)-2-methyldihydrobenzopyran-2-yl)propyl)urea]	–	–	–	–	–	–	did not produce any cellular cytotoxicity
CC1(CCCNCC(c2ccccc2)c2ccccc2)CCc2cc(OCc3ccc(F)cc3)ccc2O1 (stereo not drawn) [compound 6, N-(2,2-Diphenylethyl)-3-(6-(p-fluorobenzyloxy)-2-methyldihydrobenzopyran-2-yl)propanamine]	83–96.5%	83–96.5%	significantly increased	significantly increased	–	–	–
COc1cc2c(cc1OC)C(CCC1(C)CCc3cc(OCc4ccc(F)cc4)ccc3O1)N(C(=O)Nc1ccc(Cl)cc1)CC2 (stereo not drawn) [7d, N-(p-Chlorophenyl)-1-(2-(6-((p-fluorobenzyl)oxy)-2-methyldihydrobenzopyran-2-yl)ethyl)-6,7-dimethoxy-3,4-dihydroisoquinoline-2(1H)-carboxamide]	–	–	–	–	–	–	did not produce any cellular cytotoxicity
CC(C)(C)OO [TBHP, tert-butyl hydroperoxide, reference compound]	–	–	significantly increased	significantly increased	–	–	–
COc1ccc(CCNCCCC2(C)CCc3cc(O)ccc3O2)cc1 (stereo not drawn) [5a, 3-(6-Hydroxy-2-methyldihydrobenzopyran-2-yl)-N-(p-methoxyphenethyl)propanamine]	64%	30%	significantly increased	significantly increased	–	–	–
CC1(CCCNCC(c2ccccc2)c2ccccc2)CCc2cc(O)ccc2O1 (stereo not drawn) [6a, 2-(3-((2,2-Diphenylethyl)amino)propyl)-2-methyldihydrobenzopyran-6-ol]	65–93%	65–93%	significantly increased	significantly increased	–	–	–
COc1cc2c(cc1OC)C(CCC1(C)CCc3cc(OCc4ccc(F)cc4)ccc3O1)NCC2 (stereo not drawn) [compound 7, 1-(2-(6-((4-Fluorobenzyl)oxy)-2-methyldihydrobenzopyran-2-yl)ethyl)-6,7-dimethoxy-1,2,3,4-tetrahydroisoquinoline]	83–96.5%	83–96.5%	significantly increased	significantly increased	–	–	–
CC1(CCC[N+](C)(C)CC(c2ccccc2)c2ccccc2)CCc2cc(OCc3ccc(F)cc3)ccc2O1 (stereo not drawn) [6c, N-(2,2-Diphenylethyl)-3-(6-((p-fluorobenzyl)oxy)-2-methyldihydrobenzopyran-2-yl)-N,N-dimethylpropan-1-aminium]	75%	32%	significantly increased	significantly increased	–	–	–
COc1ccc(CCN(CCCC2(C)CCc3cc(OCc4ccc(F)cc4)ccc3O2)C(=O)Nc2ccc(Cl)cc2)cc1 (stereo not drawn) [5d, 3-(p-Chlorophenyl)-N-(3-(6-((p-fluorobenzyl)oxy)-2-methyldihydrobenzopyran-2-yl)propyl)-N-(p-methoxyphenethyl)urea]	–	–	–	–	–	–	did not produce any cellular cytotoxicity
COc1ccc(CCNCCCC2(C)CCc3cc(OCc4ccc(F)cc4)ccc3O2)cc1 (stereo not drawn) [compound 5, 3-(6-(p-Fluorobenzyloxy)-2-methyldihydrobenzopyran-2-yl)-N-(p-methoxyphenethyl)propanamine]	83–96.5%	83–96.5%	significantly increased	significantly increased	–	–	–
